# Measured values: ChEMBL document CHEMBL4020725, “Design and synthesis of novel xanthine derivatives as potent and selective A2B adenosine receptor antagonists for the treatment of chronic inflammatory airway diseases” (Eur J Med Chem, 2017)
# pKi: −log10 of the molar value.
# Key:
# [1] = biological target: T1, Adenosine receptor A1 (Homo sapiens) (UniProt P30542); assay: Displacement of [3H]-DPCPX from human adenosine A1 receptor expressed in HEK293 cell membranes at 0.1 uM after 90 mins relative to control
# T1 sequence (whole entry): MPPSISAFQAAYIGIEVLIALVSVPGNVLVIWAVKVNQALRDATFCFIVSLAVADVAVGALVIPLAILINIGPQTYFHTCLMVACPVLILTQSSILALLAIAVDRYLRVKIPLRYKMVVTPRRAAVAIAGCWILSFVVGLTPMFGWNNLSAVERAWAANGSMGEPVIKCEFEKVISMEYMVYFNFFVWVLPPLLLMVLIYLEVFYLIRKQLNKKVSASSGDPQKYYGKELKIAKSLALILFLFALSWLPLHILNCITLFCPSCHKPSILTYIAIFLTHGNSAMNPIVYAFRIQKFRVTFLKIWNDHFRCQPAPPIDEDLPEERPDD
# Procedure, shortened: (§1)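 Membranes from HEK-293 cells stably transfected with human A1, A2A or A3 receptor, pretreated with 1 U/ml ADA. Membranes are incubated 90 min at room temperature with gentle agitation. Tracer and buffer per receptor: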
# Adenosine receptor A2b = biological target: T2, Adenosine receptor A2b (Homo sapiens, UniProt P29275); assay: Displacement of [3H]-MRS-1754 from human adenosine A2B receptor expressed in HEK293 cell membranes after 90 mins; conditions: for pKi: read-out: Ki; for Ki: hek293
# T2 sequence (P29275 whole entry): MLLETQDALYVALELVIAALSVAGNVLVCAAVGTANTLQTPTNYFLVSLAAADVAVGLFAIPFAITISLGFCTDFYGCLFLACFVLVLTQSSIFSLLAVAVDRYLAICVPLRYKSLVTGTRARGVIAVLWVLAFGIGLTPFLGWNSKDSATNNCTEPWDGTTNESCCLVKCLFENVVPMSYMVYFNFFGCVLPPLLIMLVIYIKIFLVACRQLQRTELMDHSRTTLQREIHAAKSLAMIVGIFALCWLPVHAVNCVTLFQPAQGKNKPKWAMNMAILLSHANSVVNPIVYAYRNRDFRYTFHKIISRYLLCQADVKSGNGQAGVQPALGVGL
# Procedure, shortened: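 Membranes from HEK-293 cells stably expressing human A2B, ADA-treated, incubated with 1.6 nM [3H]-MRS-1754 in 50 mM Tris pH 6.5, 5 mM MgCl2, 1 mM EDTA, 1 U/ml ADA. Incubation 90 min at room temperature. Filtration; nonspecific binding with 100 µM NECA. Eight compound concentrations, each in triplicate; Ki derived by fitting.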
# [2] = biological target: Adenosine receptor A2a (Homo sapiens) (UniProt P29274); assay: Displacement of [3H]-ZM241385 from human adenosine A2A receptor expressed in HEK293 cell membranes at 0.1 uM after 90 mins relative to control; procedure, shortened: as §1
# Sequence of Adenosine receptor A2a (Homo sapiens) (P29274 whole entry): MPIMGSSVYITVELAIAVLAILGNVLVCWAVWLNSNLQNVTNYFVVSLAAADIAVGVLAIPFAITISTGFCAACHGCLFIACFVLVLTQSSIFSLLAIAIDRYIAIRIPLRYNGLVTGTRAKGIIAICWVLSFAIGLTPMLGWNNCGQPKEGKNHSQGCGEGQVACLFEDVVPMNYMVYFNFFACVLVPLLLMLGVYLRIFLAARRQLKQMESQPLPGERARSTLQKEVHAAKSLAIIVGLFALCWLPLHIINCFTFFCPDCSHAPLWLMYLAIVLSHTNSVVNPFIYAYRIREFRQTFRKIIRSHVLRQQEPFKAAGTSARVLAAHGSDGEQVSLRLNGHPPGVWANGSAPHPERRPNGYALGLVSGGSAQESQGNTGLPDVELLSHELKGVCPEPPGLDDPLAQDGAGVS
# [3] = biological target: T3, Adenosine receptor A3 (Homo sapiens) (UniProt P0DMS8); assay: Displacement of [3H]-HEMADO from human adenosine A3 receptor expressed in HEK293 cell membranes at 1 uM after 90 mins relative to control; procedure, shortened: as §1
# T3 sequence (whole entry): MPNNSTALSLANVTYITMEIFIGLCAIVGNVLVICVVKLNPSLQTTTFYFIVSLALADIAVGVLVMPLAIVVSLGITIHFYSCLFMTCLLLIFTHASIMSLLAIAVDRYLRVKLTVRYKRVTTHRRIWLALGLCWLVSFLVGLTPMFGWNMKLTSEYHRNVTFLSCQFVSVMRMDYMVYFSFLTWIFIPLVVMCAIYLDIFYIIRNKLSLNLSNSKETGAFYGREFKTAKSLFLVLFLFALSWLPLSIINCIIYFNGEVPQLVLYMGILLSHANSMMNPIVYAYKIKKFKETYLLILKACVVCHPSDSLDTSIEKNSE
Compound,inhibition [1] [%],pKi (Adenosine receptor A2b),inhibition [2] [%],inhibition [3] [%],Ki (Adenosine receptor A2b)
CCCn1c(=O)[nH]c2nc(-c3cnn(CC#Cc4ccc(C(F)(F)F)cc4)c3)[nH]c2c1=O,89,8.89,39,15,
CCCn1c(=O)c2[nH]c(-c3cnn(CC#Cc4cccc(C)c4)c3)nc2n(CCC)c1=O,57,8.30,55,9,
CCCn1c(=O)[nH]c2nc(-c3cnn(CC#Cc4cccc(C(=O)O)c4)c3)[nH]c2c1=O,,7.32,,,
CCCn1c(=O)c2[nH]c(-c3cnn(CC#Cc4cccc(F)c4)c3)nc2n(CC)c1=O,73,8.13,58,23,
CCCn1c(=O)c2[nH]c(-c3cnn(CC#CCN4CCCCC4)c3)nc2n(CCC)c1=O,64,6.85,74,73,
CCCn1c(=O)c2[nH]c(-c3cnn(CC#Cc4ccc(C(F)(F)F)cc4)c3)nc2n(CC)c1=O,66,7.92,21,14,
CCCn1c(=O)c2[nH]c(-c3cnn(CC#Cc4ccc(F)cc4)c3)nc2n(CC)c1=O,92,8.14,56,33,
CCCn1c(=O)c2[nH]c(-c3cnn(CC#Cc4ccccc4C(F)(F)F)c3)nc2n(CCC)c1=O,52,7.54,29,25,
CCCn1c(=O)c2[nH]c(-c3cnn(CC#Cc4ccc(C(=O)OCC)cc4)c3)nc2n(CCC)c1=O,80,8.46,19,27,
CCCn1c(=O)c2[nH]c(-c3cc(OCC#Cc4cccc(C(F)(F)F)c4)n(C)n3)nc2n(CCC)c1=O,,,,,Nd(Insoluble)
CCCn1c(=O)c2[nH]c(-c3cnn(CC#CCN4CCN(c5cccc(C(F)(F)F)c5)CC4)c3)nc2n(CCC)c1=O,69,7.92,10,31,
CCCn1c(=O)c2[nH]c(-c3cc(OCC#Cc4cccc(F)c4)no3)nc2n(CCC)c1=O,,7.26,,,
CCCn1c(=O)c2[nH]c(-c3cnn(CC#Cc4cccc(C(=O)O)c4)c3)nc2n(CC)c1=O,,6.72,,,
CCCn1c(=O)c2[nH]c(-c3cnn(CC#CCN4CCOCC4)c3)nc2n(CCC)c1=O,28,6.48,39,51,
CCCn1c(=O)c2[nH]c(-c3cc(OCC#Cc4ccc(C(F)(F)F)cc4)no3)nc2n(CCC)c1=O,,,,,Nd(Insoluble)
CCCn1c(=O)c2[nH]c(-c3ccc(OCC#Cc4cccc(F)c4)cc3)nc2n(CCC)c1=O,,< 6.00,,,
CCCn1c(=O)c2[nH]c(-c3cc(OCC#Cc4cccc(C(F)(F)F)c4)no3)nc2n(CCC)c1=O,,< 6.22,,,
CCCn1c(=O)c2[nH]c(-c3cnn(CC#Cc4ccc(C(=O)O)cc4)c3)nc2n(CCC)c1=O,19,7.75,44,25,
CCCn1c(=O)c2[nH]c(-c3ccc(OCC#Cc4ccc(C(F)(F)F)cc4)cc3)nc2n(CCC)c1=O,,,,,Nd(Insoluble)
CCCn1c(=O)c2[nH]c(-c3cnn(CC#CCN4CCN(C)CC4)c3)nc2n(CCC)c1=O,55,7.08,73,79,
CCCn1c(=O)c2[nH]c(-c3cnn(CC#Cc4ccc(F)cc4)c3)nc2n(CCC)c1=O,105,8.23,66,19,
C#CCn1cc(-c2nc3c([nH]2)c(=O)n(CCC)c(=O)n3CCC)cn1,56,7.21,69,32,
CCCn1c(=O)[nH]c2nc(-c3cnn(CC#Cc4cccc(F)c4)c3)[nH]c2c1=O,53,8.52,60,0,
CCCn1c(=O)[nH]c2nc(-c3cnn(CC#Cc4cccc(OC(F)(F)F)c4)c3)[nH]c2c1=O,14,8.55,33,0,

Compound,inhibition [1] [%],pKi (Adenosine receptor A2b),inhibition [2] [%],inhibition [3] [%],Ki (Adenosine receptor A2b)
CCCn1c(=O)c2[nH]c(-c3cc(OCC#Cc4ccc(F)cc4)no3)nc2n(CCC)c1=O,,7.82,,,
CCCn1c(=O)[nH]c2nc(-c3cnn(CC#Cc4cccc(C(F)(F)F)c4)c3)[nH]c2c1=O,26,8.66,39,0,
CCCn1c(=O)c2[nH]c(-c3cnn(CC#Cc4cccc(F)c4)c3)nc2n(CCC)c1=O,87,8.17,64,0,
CCCn1c(=O)c2[nH]c(-c3cnn(CC#Cc4cccc(C#N)c4)c3)nc2n(CCC)c1=O,52,8.43,84,0,
CCCn1c(=O)c2[nH]c(-c3cnn(CC#CC4(O)CCCCC4)c3)nc2n(CCC)c1=O,,7.00,,,
CCCn1c(=O)c2[nH]c(-c3cnn(CC#Cc4ccc(C(F)(F)F)cc4)c3)nc2n(CCC)c1=O,84,8.82,30,12,
CC#CCn1cc(-c2nc3c([nH]2)c(=O)n(CCC)c(=O)n3CCC)cn1,42,7.64,60,,
CCCn1c(=O)c2[nH]c(-c3cnn(CC#Cc4ccc(OC(F)(F)F)cc4)c3)nc2n(CCC)c1=O,92,8.26,51,37,
CCCn1c(=O)[nH]c2nc(-c3cnn(CC#Cc4ccc(F)cc4)c3)[nH]c2c1=O,77,8.80,55,0,
CCCn1c(=O)c2[nH]c(-c3cnn(CC#Cc4ccc(OC(F)(F)F)cc4)c3)nc2n(CC)c1=O,84,8.00,49,32,
CCCn1c(=O)c2[nH]c(-c3cnn(CC#CCN4CCCC4)c3)nc2n(CCC)c1=O,66,6.92,67,59,
CCCn1c(=O)[nH]c2nc(-c3cnn(CC#Cc4ccc(OC(F)(F)F)cc4)c3)[nH]c2c1=O,88,8.80,46,17,
CCCn1c(=O)c2[nH]c(-c3cnn(CC#CC4(O)CCCC4)c3)nc2n(CCC)c1=O,,7.10,,,
CCCn1c(=O)c2[nH]c(-c3ccc(OCC#Cc4ccc(OC(F)(F)F)cc4)cc3)nc2n(CCC)c1=O,,< 6.22,,,
CCCn1c(=O)c2[nH]c(-c3cc(OCC#Cc4cccc(OC(F)(F)F)c4)no3)nc2n(CCC)c1=O,,< 6.22,,,
CCCn1c(=O)c2[nH]c(-c3ccc(OCC#Cc4cccc(OC(F)(F)F)c4)cc3)nc2n(CCC)c1=O,,,,,Nd(Insoluble)
CCCn1c(=O)c2[nH]c(-c3cnn(CC#Cc4ccccc4C(=O)OC)c3)nc2n(CCC)c1=O,37,7.92,41,43,
CCCn1c(=O)c2[nH]c(-c3cnn(CC#CCN(CC)CC)c3)nc2n(CCC)c1=O,71,6.70,59,69,
CCCn1c(=O)c2[nH]c(-c3cnn(CC#Cc4ccc(C)cc4)c3)nc2n(CCC)c1=O,70,8.19,33,0,
CCCn1c(=O)c2[nH]c(-c3cnn(CC#Cc4cccc(OC)c4)c3)nc2n(CCC)c1=O,57,8.20,74,21,
CCCn1c(=O)c2[nH]c(-c3ccc(OCC#Cc4ccc(F)cc4)cc3)nc2n(CCC)c1=O,,,,,Nd(Insoluble)
CCCn1c(=O)c2[nH]c(-c3cc(OCC#Cc4ccc(OC(F)(F)F)cc4)n(C)n3)nc2n(CCC)c1=O,,,,,Nd(Insoluble)
CCCn1c(=O)c2[nH]c(-c3cnn(CC#Cc4ccc(C(=O)O)cc4)c3)nc2n(CC)c1=O,,6.89,,,
